We go through 26 molecules from ChEMBL document CHEMBL1148254, “Lead discovery of quinoxalinediones as an inhibitor of dipeptidyl peptidase-IV (DPP-IV) by high-throughput screening” (Bioorg Med Chem Lett, 2004).

The structures appear in SMILES notation.

The assay deals with Dipeptidyl peptidase 4 (Rattus norvegicus) (UniProt P14740). As to the kind of experiment: Inhibitory activity against Dipeptidylpeptidase IV in rat. Also on record: concentration or dose not given beside the values. The conditions noted are these: concentration not given here. In outline: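 Rat plasma was the enzyme source, incubated with Ala-Pro-AFC substrate (40) at room temperature, pH 7.8, for 1 h with or without test compound (20). Compounds were dissolved in DMSO, giving 5% DMSO in the assay mixture. Released AFC was read by fluorescence at 360 nm excitation and 485 nm emission, and a reference inhibitor was included.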
Dipeptidyl peptidase 4 (Rattus norvegicus), sequence (P14740 whole entry, looked up): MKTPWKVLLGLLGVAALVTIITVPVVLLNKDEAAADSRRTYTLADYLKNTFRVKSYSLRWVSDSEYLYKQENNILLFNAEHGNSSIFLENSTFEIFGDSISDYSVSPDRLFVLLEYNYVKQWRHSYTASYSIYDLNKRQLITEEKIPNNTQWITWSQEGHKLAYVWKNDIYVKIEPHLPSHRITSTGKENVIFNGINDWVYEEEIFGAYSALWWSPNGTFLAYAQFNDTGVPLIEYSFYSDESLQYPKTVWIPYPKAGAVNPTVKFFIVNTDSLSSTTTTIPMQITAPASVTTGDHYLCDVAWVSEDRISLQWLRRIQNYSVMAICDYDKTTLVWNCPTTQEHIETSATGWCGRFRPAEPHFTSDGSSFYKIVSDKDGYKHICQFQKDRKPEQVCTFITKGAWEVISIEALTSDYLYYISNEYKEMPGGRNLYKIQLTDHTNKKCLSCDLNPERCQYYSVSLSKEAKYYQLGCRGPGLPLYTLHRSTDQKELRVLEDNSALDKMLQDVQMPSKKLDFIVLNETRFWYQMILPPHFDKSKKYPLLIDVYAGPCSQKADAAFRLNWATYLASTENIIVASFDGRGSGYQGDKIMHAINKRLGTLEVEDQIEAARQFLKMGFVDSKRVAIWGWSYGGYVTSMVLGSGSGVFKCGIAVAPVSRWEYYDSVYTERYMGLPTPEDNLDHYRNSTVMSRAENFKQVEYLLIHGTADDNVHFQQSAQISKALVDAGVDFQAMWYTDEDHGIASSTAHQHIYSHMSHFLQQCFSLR
The molecule `Cc1ccccc1S(=O)(=O)NC(=O)Nn1c(=O)c(=O)[nH]c2cc(Cl)c(Cl)cc21` had an inhibition of 10.4%. Take `Cc1ccccc1S(=O)(=O)NC(=O)Nn1c(=O)c(=O)[nH]c2ccccc21`: the inhibition was found to be 12.3%. `O=C(Nn1c(=O)c(=O)[nH]c2cc([N+](=O)[O-])ccc21)NS(=O)(=O)c1ccccc1` returned an inhibition of 57.2%.

`O=C(Nn1c(=O)c(=O)[nH]c2cc(Cl)ccc21)NS(=O)(=O)c1ccccc1`: the inhibition was found to be 17.3%.

In the case of `O=C(Nc1cccc(Cl)c1)Nn1c(=O)c(=O)[nH]c2cc([N+](=O)[O-])ccc21`, the inhibition was found to be 6.6%. `O=C(Nn1c(=O)c(=O)[nH]c2cc([N+](=O)[O-])ccc21)NS(=O)(=O)c1ccc(Cl)cc1`: the inhibition was 66.8%. For the molecule `Cc1ccc(S(=O)(=O)NC(=O)Nn2c(=O)c(=O)[nH]c3cc([N+](=O)[O-])ccc32)cc1`, the inhibition came to 48%.

In turn, `Cc1ccc(S(=O)(=O)NC(=O)Nn2c(=O)c(=O)[nH]c3cc(Cl)ccc32)cc1` returned an inhibition of 20.5%. `O=c1[nH]c2cc(Cl)c(Cl)cc2n(NC(=S)Nc2ccccc2)c1=O` displayed an inhibition of 50%. Then `O=C(NC(=O)c1ccccc1)Nn1c(=O)c(=O)[nH]c2cc(Cl)ccc21`, with 14.8%. For `Cc1ccccc1S(=O)(=O)NC(=O)Nn1c(=O)c(=O)[nH]c2cc([N+](=O)[O-])ccc21`, the inhibition stood at 79.1%.

Molecule `O=C(NC(=S)Nn1c(=O)c(=O)[nH]c2cc(Cl)c(Cl)cc21)c1ccccc1` came in with an inhibition of 20.5%. For `Cc1ccc(S(=O)(=O)NC(=O)Nn2c(=O)c(=O)[nH]c3cc(Cl)c(Cl)cc32)cc1` the value was 21%; for `O=C(NC(=O)c1ccccc1)Nn1c(=O)c(=O)[nH]c2ccccc21`, 13%. For `O=c1[nH]c2ccccc2n(NC(=S)Nc2ccccc2)c1=O`, the inhibition was 26.5%. Then `Cc1ccccc1S(=O)(=O)NC(=O)Nn1c(=O)c(=O)[nH]c2cc(Cl)ccc21`, with 26.4%; and `O=C(Nn1c(=O)c(=O)[nH]c2ccccc21)NS(=O)(=O)c1ccccc1`, with 14.1%. Consider `O=C(Nn1c(=O)c(=O)[nH]c2cc(Cl)c(Cl)cc21)NS(=O)(=O)c1ccccc1`, for which the inhibition is 23.7%.

With `Cc1ccc(NC(=O)Nn2c(=O)c(=O)[nH]c3cc([N+](=O)[O-])ccc32)cc1`, the inhibition is 1%. Then `O=c1[nH]c2ccccc2n(NC(=S)Nc2cccc(Cl)c2)c1=O`, with 32.1%; and `O=C(NC(=O)c1ccccc1)Nn1c(=O)c(=O)[nH]c2cc([N+](=O)[O-])ccc21`, with 72.2%. Then `O=C(Nc1ccccc1)Nn1c(=O)c(=O)[nH]c2cc([N+](=O)[O-])ccc21`, with 3.6%; and `O=c1[nH]c2ccccc2n(NC(=S)NCc2ccccc2)c1=O`, with 41.5%; and `CC/N=C(\S)Nn1c(=O)c(=O)[nH]c2ccccc21`, with 40.1%. For `Cc1ccc(S(=O)(=O)NC(=O)Nn2c(=O)c(=O)[nH]c3ccccc32)cc1` the value was 12.3%; for `O=C(Nc1ccc(F)cc1F)Nn1c(=O)c(=O)[nH]c2cc([N+](=O)[O-])ccc21`, 5.1%.
